Assay results published in ChEMBL document CHEMBL4385671, “Discovery of small molecule inhibitors of human uridine-cytidine kinase 2 by high-throughput screening” (Bioorg Med Chem Lett, 2019).
The source made the active and inactive calls.

Assays:
[1] = biological target: T1, Uridine-cytidine kinase 2 (Homo sapiens, UniProt Q9BZX2); assay: Inhibition of C-terminally His6-tagged human UCK2 expressed in Escherichia coli BL21(DE3) cells incubated for 15 mins before ATP addition and measured after 60 mins by ADP-Glo kinase assay
T1 sequence (Q9BZX2 whole entry): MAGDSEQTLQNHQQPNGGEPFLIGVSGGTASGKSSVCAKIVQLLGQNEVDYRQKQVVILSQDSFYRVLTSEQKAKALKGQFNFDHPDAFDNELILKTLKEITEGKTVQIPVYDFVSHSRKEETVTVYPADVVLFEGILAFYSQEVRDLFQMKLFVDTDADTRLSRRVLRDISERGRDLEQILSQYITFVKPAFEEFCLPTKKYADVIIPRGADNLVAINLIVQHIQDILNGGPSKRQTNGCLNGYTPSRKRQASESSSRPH
How it was run: (§1)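 His6-tagged UCK2 (C-terminal tag), purified by Ni-NTA then ion exchange; UCK2 phosphorylates uridine with ATP and ADP-Glo measures the ADP formed, after depleting leftover ATP, as luciferase luminescence. Run in 1536-well format with 0.5 mg/mL BSA, DMSO up to 3%. Primary screen at 33 μM with hit cut-off of 3 SD of the negative control. Confirmation used 8 half-log concentrations, 0.05–167 µM.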

[2] = biological target: T2, Uridine-cytidine kinase 2 (Homo sapiens) (UniProt Q9BZX2); assay: Inhibition of UCK2 in human K562 cells assessed as inhibition of uridine salvage at 50 uM incubated for 24 hrs by 5-ethynyl-uridine incorporation assay; assay type: cell-based
T2 sequence (whole entry): T1 sequence (Q9BZX2 whole entry)
How it was run: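 K562 cells were given compound at 50 µM with 50 µM 5-ethynyl-uridine (5-EU). 5-EU incorporated into cellular RNA was quantified by click chemistry with a fluorescent probe. Dipyridamole at 20 µM served as control.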

[3] = biological target: T1, Uridine-cytidine kinase 2; assay: Inhibition of C-terminally His6-tagged human UCK2 expressed in Escherichia coli BL21(DE3) cells incubated for 15 mins before ATP addition and measured after 60 mins by ADP-Glo kinase assay based HTS assay; how it was run: as §1
[4] = biological target: Dihydroorotate dehydrogenase (quinone), mitochondrial (Homo sapiens) (UniProt Q02127); assay: Inhibition of DHODH in human K562 cells assessed as increase in uridine salvage at 200 nM incubated for 24 hrs by 5-ethynyl-uridine incorporation assay; assay type: cell-based
Sequence of Dihydroorotate dehydrogenase (quinone), mitochondrial (Homo sapiens) (Q02127 whole entry): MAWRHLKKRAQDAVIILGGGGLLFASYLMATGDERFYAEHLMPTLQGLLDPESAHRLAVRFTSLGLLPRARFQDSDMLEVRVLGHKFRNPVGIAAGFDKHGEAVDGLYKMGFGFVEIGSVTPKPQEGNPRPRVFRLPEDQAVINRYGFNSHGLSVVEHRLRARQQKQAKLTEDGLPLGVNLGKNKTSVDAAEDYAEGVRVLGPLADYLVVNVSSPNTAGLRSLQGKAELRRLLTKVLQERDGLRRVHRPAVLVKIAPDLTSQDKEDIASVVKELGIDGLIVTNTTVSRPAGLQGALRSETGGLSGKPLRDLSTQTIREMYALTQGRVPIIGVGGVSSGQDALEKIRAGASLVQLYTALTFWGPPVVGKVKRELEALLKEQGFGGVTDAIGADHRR

[5] = biological target: T1, Uridine-cytidine kinase 2; assay: Non-competitive inhibition of C-terminally His6-tagged human UCK2 expressed in Escherichia coli BL21(DE3) cells using uridine, phosphoenolpyruvate, NADH and varying ATP level by spectrophotometry based pyruvate kinase and lactate dehydrogenase coupled enzyme assay
How it was run: (§2)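 Continuous coupled assay of purified C-terminally His6-tagged UCK2. Substrate titration was done with either uridine or ATP varied, at inhibitor 0, 0.5, 1.5 or 4.5 µM. Ki was derived from kinetic analysis of these titrations.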

[6] = biological target: T1, Uridine-cytidine kinase 2; assay: Non-competitive inhibition of C-terminally His6-tagged human UCK2 expressed in Escherichia coli BL21(DE3) cells using phosphoenolpyruvate, NADH and varying uridine level by spectrophotometry based pyruvate kinase and lactate dehydrogenase coupled enzyme assay; how it was run: as §2
[7] = biological target: T3, UMP-CMP kinase (Homo sapiens) (UniProt P30085); assay: Inhibition of CMPK1 (unknown origin) by ADP-Glo kinase assay
T3 sequence (whole entry): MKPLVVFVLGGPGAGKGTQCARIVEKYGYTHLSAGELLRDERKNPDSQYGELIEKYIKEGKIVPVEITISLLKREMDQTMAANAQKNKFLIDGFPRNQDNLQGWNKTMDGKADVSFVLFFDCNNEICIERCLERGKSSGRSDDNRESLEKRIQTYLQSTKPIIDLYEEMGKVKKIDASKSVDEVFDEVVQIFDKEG

SMILES: Cc1ccc(-c2nc3c(c(SCC(=O)Nc4ccccc4)n2)Cc2cccc(C)c2O3)cc1
- IC50 ([1]; read-out: IC50): 26.8 µM
- inhibition [2]: inactive

SMILES: Cc1cccc2c1Oc1nc(-c3ccccc3)nc(SCC(=O)Nc3cccc(C(=O)O)c3)c1C2
- IC50 ([1]; read-out: IC50): 4.7 µM
- inhibition [2]: 49.6%

SMILES: O=C(CSc1nc(-c2ccc(F)cc2)nc2c1Cc1ccccc1O2)Nc1cccc(C(=O)O)c1
- IC50 [3]: 166 µM

SMILES: O=C(N[C@@H]1CCCc2c1[nH]c1ccc(Cl)cc21)c1ccccn1
- inhibition [4]: Active

SMILES: COc1cccc2c1Oc1nc(-c3ccc(C)cc3)nc(SCC(=O)Nc3cccc(C(=O)O)c3)c1C2
- IC50 ([1]; read-out: IC50): 11.8 µM
- inhibition [2]: 14.9%

SMILES: O=C(CSc1nc(-c2ccc(O)cc2)nc2c1Cc1ccccc1O2)Nc1cccc(C(=O)O)c1
- IC50 [3]: 166 µM

SMILES: O=C(CSc1nc2n(-c3ccc(F)cc3)[nH]cc-2c(=O)n1)Nc1ccc(Br)cc1
- IC50 ([1]; read-out: IC50): 16.4 to 16.6 µM
- Ki [5]: 12 µM
- IC50 [3]: 9.2 µM
- Ki [6]: 13 µM
- inhibition [2]: 31.3%

SMILES: Cc1ccc(-c2nc3c(c(SCC(=O)Nc4cccc(C(=O)O)c4)n2)Cc2cccc(C)c2O3)cc1
- IC50 ([1]; read-out: IC50): 3.8 µM
- Ki [5]: 1 µM
- IC50 [3]: 52 µM
- Ki [6]: 3.5 µM
- inhibition [2]: 51.7%

SMILES: CC(C)(C)c1ccc(-c2nc(SCC(=O)Nc3ccc(Cl)cc3)[nH]c(=O)c2C#N)cc1
- IC50 [3]: 138 µM

SMILES: COc1ccccc1NC(=O)CSc1nc(-c2ccc(C(C)(C)C)cc2)c(C#N)c(=O)[nH]1
- IC50 [3]: 80 µM

SMILES: O=C(CSCn1[nH]nc2c(=O)nc(Cc3ccc(F)cc3)nc1-2)Nc1ccc(F)cc1
- IC50 [1]: Not Active

SMILES: COc1cccc(NC(=O)CSCn2[nH]nc3c(=O)nc(Cc4ccc(F)cc4)nc2-3)c1
- IC50 [1]: Not Active

SMILES: Cc1ccccc1NC(=O)CSCn1[nH]nc2c(=O)nc(Cc3ccc(F)cc3)nc1-2
- inhibition [2]: 26.3%

SMILES: Cc1cc(C)cc(NC(=O)CSCn2[nH]nc3c(=O)nc(Cc4ccc(F)cc4)nc2-3)c1
- IC50 ([1]; read-out: IC50): 48 µM
- Ki [5]: 31 µM
- IC50 [3]: 18.9 µM
- inhibition [7]: inactive
- Ki [6]: 50 µM
- inhibition [2]: 41.5%
